This is an account of results in ChEMBL document CHEMBL4325907, “Diaryl hydroxylamines as pan or dual inhibitors of indoleamine 2,3-dioxygenase-1, indoleamine 2,3-dioxygenase-2 and tryptophan dioxygenase” (Eur J Med Chem, 2019).

In one data set the target is T1, Indoleamine 2,3-dioxygenase 2 (Mus musculus, UniProt Q8R0V5).
T1 sequence (Q8R0V5 whole entry): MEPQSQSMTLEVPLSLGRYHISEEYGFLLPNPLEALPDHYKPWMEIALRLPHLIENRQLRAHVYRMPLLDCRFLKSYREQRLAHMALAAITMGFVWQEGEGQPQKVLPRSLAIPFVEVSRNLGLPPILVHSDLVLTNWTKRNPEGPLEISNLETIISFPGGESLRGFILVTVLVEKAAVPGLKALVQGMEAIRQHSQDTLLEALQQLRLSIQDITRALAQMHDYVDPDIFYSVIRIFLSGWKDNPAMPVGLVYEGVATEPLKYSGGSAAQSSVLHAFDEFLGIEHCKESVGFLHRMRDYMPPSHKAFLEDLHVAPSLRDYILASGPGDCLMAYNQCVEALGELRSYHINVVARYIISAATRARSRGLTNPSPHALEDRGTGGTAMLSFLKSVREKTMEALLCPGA
Kind of data set: Inhibition of mouse IDO2 expressed in human T-REx cells using L-tryptophan as substrate after 20 hrs. It counts as cell-based.
Conditions: not given
In outline: (§1)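 HeLa cells (endogenous human IDO1) were induced with 100 ng/mL IFNγ for 24 h at 100 μM Trp. T-REx cells carried tet-regulated human TDO (2 ng/mL doxycycline, 24 h, 100 μM Trp) or mouse IDO2 (doxycycline plus 8 mM 5-aminolevulinic acid, 20 μM hemin, 4 mM Trp, 48 h). After induction, compound serial dilutions were added in medium with final Trp 100 μM (IDO1/TDO) or 2 mM (IDO2) for 20 h at 37 °C. Read-out was TCA fixation, 65 °C hydrolysis, then p-dimethylaminobenzaldehyde colour.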
One may read the IC50 as the midpoint of a concentration-inhibition curve. Lower therefore signals greater potency in that assay. `NOC(CCc1cccc(Cl)c1)c1ccccc1` (centres undefined) gave an IC50 of 20.5 µM.
`COc1ccccc1C(ON)c1ccccc1` (centres undefined): the IC50 was found to be 16.5 µM.
The same measure, in the same setting: the figure for `NOC(c1ccccc1)c1ccccc1F` (centres undefined) is 30.5 µM; for `NOC(c1ccc(Cl)cc1)c1ccc(Cl)cc1` it is 12.5 µM.
On the same count and under the same terms, the figure for `O=C1CC(c2c[nH]c3ccc(F)cc23)C(=O)N1` (centres undefined) [PF-06840003] is 327 µM.
`NOC(c1ccccc1)c1ccsc1` (centres undefined) yielded an IC50 of 49.9 µM. This IC50 is about 6.6-fold lower than that of the compound before.
On the same count and under the same terms, the figure for `NOC(c1ccccc1)c1cccc(Cl)c1Cl` (centres undefined) is 8.95 µM; for `NOC(c1ccccc1)c1cc(F)cc(F)c1` (centres undefined) it is 8.75 µM; for `NS(=O)(=O)NCCNc1nonc1C(=NO)Nc1ccc(F)c(Br)c1` [EPACADOSTAT] it is 18.9 µM.
Same read-out and setting: the figure for `NOC(c1ccccc1)c1cccc(Br)c1` (centres undefined) is 11.8 µM.

For another data set, the target named is T2, Tryptophan 2,3-dioxygenase (Homo sapiens, UniProt P48775). Kind of data set: Inhibition of human TDO expressed in human T-REx cells using L-tryptophan as substrate after 20 hrs.
Conditions: not given
It counts as cell-based. In short, it runs like this:
as §1
Target sequence in this assay (P48775 whole entry): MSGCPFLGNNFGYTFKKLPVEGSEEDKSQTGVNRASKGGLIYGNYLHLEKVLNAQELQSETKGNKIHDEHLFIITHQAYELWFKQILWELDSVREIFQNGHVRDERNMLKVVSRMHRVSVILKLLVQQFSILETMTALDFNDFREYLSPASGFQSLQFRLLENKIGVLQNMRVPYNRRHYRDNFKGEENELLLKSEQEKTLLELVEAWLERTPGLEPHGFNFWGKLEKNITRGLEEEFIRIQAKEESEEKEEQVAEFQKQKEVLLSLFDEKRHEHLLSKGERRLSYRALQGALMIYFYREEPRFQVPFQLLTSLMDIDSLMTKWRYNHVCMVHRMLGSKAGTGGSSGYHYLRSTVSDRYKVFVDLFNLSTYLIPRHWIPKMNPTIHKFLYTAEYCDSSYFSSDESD
Turning to `NOC(CCc1cccc(Cl)c1)c1ccccc1` (centres undefined), the IC50 was found to be 58.7 µM.
Same read-out and setting: the figure for `COc1ccccc1C(ON)c1ccccc1` (centres undefined) is 48.8 µM; for `NOC(c1ccccc1)c1ccccc1F` (centres undefined) it is 3.92 µM; for `NOC(c1ccc(Cl)cc1)c1ccc(Cl)cc1` it is 4.53 µM.
Same read-out and setting: the figure for `O=C1CC(c2c[nH]c3ccc(F)cc23)C(=O)N1` (centres undefined) [PF-06840003] is 378 µM; for `NOC(c1ccccc1)c1ccsc1` (centres undefined) it is 4.41 µM; for `NOC(c1ccccc1)c1cccc(Cl)c1Cl` (centres undefined) it is 4.54 µM.
`NOC(c1ccccc1)c1cc(F)cc(F)c1` (centres undefined): the midpoint of inhibition, the IC50, lay at 3.48 µM. This IC50 and that of the compound before are within 1.5-fold of each other.
Same read-out and setting: the figure for `NS(=O)(=O)NCCNc1nonc1C(=NO)Nc1ccc(F)c(Br)c1` [EPACADOSTAT] is 25.2 µM.
On the same count and under the same terms, the figure for `NOC(c1ccccc1)c1cccc(Br)c1` (centres undefined) is 7.15 µM.

In the next data set the target is T2, Tryptophan 2,3-dioxygenase. The experiment in a line: Inhibition of TDO (unknown origin) using L-tryptophan as substrate by spectrophotometric method.
Conditions: not given
Target sequence in this assay (P48775 whole entry): as above
Take `NOC(c1ccc(Cl)cc1)c1ccc(Cl)cc1`: the IC50 stood at 2 µM.
Regarding `NOC(c1ccccc1)c1cccc(Cl)c1Cl` (centres undefined), it took 9 µM to reach half-maximal inhibition (IC50). This IC50 is about 4.5-fold higher than that of the compound before.

The target in the next data set is T3, Indoleamine 2,3-dioxygenase 1 (Homo sapiens, UniProt P14902). The experiment in a line: Inhibition of IDO1 (unknown origin) using L-tryptophan as substrate by spectrophotometric method.
Conditions: not given
Target sequence in this assay (P14902 whole entry): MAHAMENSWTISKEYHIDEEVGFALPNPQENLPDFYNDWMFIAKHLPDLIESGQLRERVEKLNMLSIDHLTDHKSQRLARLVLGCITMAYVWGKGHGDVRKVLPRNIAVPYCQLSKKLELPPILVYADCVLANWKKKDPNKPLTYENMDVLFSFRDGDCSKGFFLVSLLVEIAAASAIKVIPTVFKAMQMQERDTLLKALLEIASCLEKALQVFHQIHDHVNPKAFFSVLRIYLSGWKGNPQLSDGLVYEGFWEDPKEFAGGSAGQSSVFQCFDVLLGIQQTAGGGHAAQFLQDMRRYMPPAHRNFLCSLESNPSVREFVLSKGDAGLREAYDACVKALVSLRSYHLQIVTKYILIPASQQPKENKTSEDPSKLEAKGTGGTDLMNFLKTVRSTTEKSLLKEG
As to `NOC(CCc1cccc(Cl)c1)c1ccccc1` (centres undefined), the IC50 was 7 µM.
Turning to `COc1ccccc1C(ON)c1ccccc1` (centres undefined), half-maximal inhibition (IC50) was put at 23 µM.
Still for that read-out and setting: the figure for `NOC(c1ccccc1)c1ccccc1F` (centres undefined) is 12 µM; for `NOC(c1ccc(Cl)cc1)c1ccc(Cl)cc1` it is 3 µM.
Still for that read-out and setting: the figure for `NOC(c1ccccc1)c1cccc(Cl)c1Cl` (centres undefined) is 8 µM.
Still for that read-out and setting: the figure for `NOC(c1ccccc1)c1cc(F)cc(F)c1` (centres undefined) is 4 µM.
In turn, `NOC(c1ccccc1)c1cccc(Br)c1` (centres undefined) showed an IC50 of 1 µM.

Another data set has as its target T3, Indoleamine 2,3-dioxygenase 1. The experiment in a line: Inhibition of IDO1 in human HeLa cells using L-tryptophan as substrate after 20 hrs. The data set is classed as cell-based.
Conditions: not given
In short, it runs like this:
as §1
Target sequence in this assay (P14902 whole entry): as above
`NOC(CCc1cccc(Cl)c1)c1ccccc1` (centres undefined) displayed an IC50 of 6.74 µM.
On the same count and under the same terms, the figure for `NOC(c1ccccc1)c1ccccc1F` (centres undefined) is 1.26 µM; for `NOC(c1ccc(Cl)cc1)c1ccc(Cl)cc1` it is 1.09 µM.
The same measure, in the same setting: the figure for `NOC(c1ccccc1)c1ccsc1` (centres undefined) is 3.36 µM; for `NOC(c1ccccc1)c1cccc(Cl)c1Cl` (centres undefined) it is 1.87 µM.
On the same count and under the same terms, the figure for `NOC(c1ccccc1)c1cc(F)cc(F)c1` (centres undefined) is 0.357 µM; for `NOC(c1ccccc1)c1cccc(Br)c1` (centres undefined) it is 0.59 µM.

Staying with this data set, now noted: hela.
`COc1ccccc1C(ON)c1ccccc1` (centres undefined) yielded an IC50 of 1.11 µM.

The target in another data set is T4, Indoleamine 2,3-dioxygenase 2 (Homo sapiens) (UniProt Q6ZQW0).
T4 sequence (whole entry): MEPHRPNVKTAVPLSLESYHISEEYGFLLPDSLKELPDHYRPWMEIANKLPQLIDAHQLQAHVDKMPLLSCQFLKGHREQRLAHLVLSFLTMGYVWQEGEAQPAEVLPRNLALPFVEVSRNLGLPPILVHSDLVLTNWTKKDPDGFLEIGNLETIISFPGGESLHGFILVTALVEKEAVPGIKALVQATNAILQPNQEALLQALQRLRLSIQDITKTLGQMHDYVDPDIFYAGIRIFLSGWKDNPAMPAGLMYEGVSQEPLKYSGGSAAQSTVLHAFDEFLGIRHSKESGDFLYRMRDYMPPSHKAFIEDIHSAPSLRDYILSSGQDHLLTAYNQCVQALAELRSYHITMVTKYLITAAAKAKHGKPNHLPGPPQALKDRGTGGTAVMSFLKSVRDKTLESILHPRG
The experiment in a line: Inhibition of IDO2 (unknown origin) at 100 uM using L-tryptophan as substrate by spectrophotometric method relative to control.
Conditions: not given
Usually inhibition stands for the change of the read-out against control, counted positive when it falls. Low readings indicate little suppression, high ones strong suppression. As for `NOC(CCc1cccc(Cl)c1)c1ccccc1` (centres undefined), the inhibition turned out to be 78.1%.
Same read-out and setting: the figure for `COc1ccccc1C(ON)c1ccccc1` (centres undefined) is 80%.
Still for that read-out and setting: the figure for `NOC(c1ccccc1)c1ccccc1F` (centres undefined) is 77.8%; for `NOC(c1ccc(Cl)cc1)c1ccc(Cl)cc1` it is 69.3%; for `NOC(c1ccccc1)c1ccsc1` (centres undefined) it is 76.5%.
On the same count and under the same terms, the figure for `NOC(c1ccccc1)c1cccc(Cl)c1Cl` (centres undefined) is 72.4%; for `NOC(c1ccccc1)c1cc(F)cc(F)c1` (centres undefined) it is 83%.
As for `NOC(c1ccccc1)c1cccc(Br)c1` (centres undefined), the inhibition is 77.6%.

Test system in the next data set: not listed separately
Kind of data set: Selectivity ratio of IC50 for inhibition of mouse IDO2 expressed in human T-REx cells to IC50 for inhibition of IDO1 in human HeLa cells. The data set is classed as cell-based.
Conditions: not given
In outline:
as §1
Regarding `NOC(c1ccccc1)c1ccccc1F` (centres undefined), the Ratio IC50 was 10.
Turning to `NOC(c1ccccc1)c1ccsc1` (centres undefined), the Ratio IC50 was determined as 10.

The next data set has as its target T3, Indoleamine 2,3-dioxygenase 1. Kind of data set: Inhibition of IDO1 (unknown origin) at 100 uM using L-tryptophan as substrate by spectrophotometric method relative to control.
Conditions: not given
Target sequence in this assay (P14902 whole entry, looked up): as the sequence (P14902 whole entry) above
In turn, `NOC(CCc1cccc(Cl)c1)c1ccccc1` (centres undefined) registered an inhibition greater than 95%.
The same measure, in the same setting: the figure for `COc1ccccc1C(ON)c1ccccc1` (centres undefined) is greater than 95%.
For `NOC(c1ccccc1)c1ccccc1F` (centres undefined), the inhibition was greater than 95%.
Still for that read-out and setting: the figure for `NOC(c1ccc(Cl)cc1)c1ccc(Cl)cc1` is greater than 95%; for `NOC(c1ccccc1)c1ccsc1` (centres undefined) it is 83%.
Turning to `NOC(c1ccccc1)c1cccc(Cl)c1Cl` (centres undefined), the inhibition is greater than 95%.
The compound `NOC(c1ccccc1)c1cc(F)cc(F)c1` (centres undefined) yielded an inhibition greater than 95%.
On the same count and under the same terms, the figure for `NOC(c1ccccc1)c1cccc(Br)c1` (centres undefined) is greater than 95%.

Test system in another data set: not listed separately
The experiment in a line: Cytotoxicity against human HeLa cells assessed as cell viability up to 100 uM relative to control. The data set is classed as cell-based. The settings on record: read-out: Activity.
Consider `NOC(CCc1cccc(Cl)c1)c1ccccc1` (centres undefined), for which the viability is no less than 80%.
The same measure, in the same setting: the figure for `COc1ccccc1C(ON)c1ccccc1` (centres undefined) is no less than 80%; for `NOC(c1ccccc1)c1ccccc1F` (centres undefined) it is no less than 80%; for `NOC(c1ccc(Cl)cc1)c1ccc(Cl)cc1` it is no less than 80%.
The same measure, in the same setting: the figure for `O=C1CC(c2c[nH]c3ccc(F)cc23)C(=O)N1` (centres undefined) [PF-06840003] is no less than 80%; for `NOC(c1ccccc1)c1ccsc1` (centres undefined) it is no less than 80%; for `NOC(c1ccccc1)c1cccc(Cl)c1Cl` (centres undefined) it is no less than 80%.
For `NOC(c1ccccc1)c1cc(F)cc(F)c1` (centres undefined), the viability is no less than 80%.
Still for that read-out and setting: the figure for `NS(=O)(=O)NCCNc1nonc1C(=NO)Nc1ccc(F)c(Br)c1` [EPACADOSTAT] is no less than 80%; for `NOC(c1ccccc1)c1cccc(Br)c1` (centres undefined) it is 60%.

For a further data set, the target named is T2, Tryptophan 2,3-dioxygenase. The experiment in a line: Inhibition of TDO (unknown origin) at 100 uM using L-tryptophan as substrate by spectrophotometric method relative to control.
Conditions: not given
Target sequence in this assay (P48775 whole entry, looked up): as the sequence (P48775 whole entry) above
In turn, `NOC(CCc1cccc(Cl)c1)c1ccccc1` (centres undefined) displayed an inhibition of 93.1%.
On the same count and under the same terms, the figure for `NOC(c1ccccc1)c1ccccc1F` (centres undefined) is 87.2%; for `NOC(c1ccc(Cl)cc1)c1ccc(Cl)cc1` it is greater than 95%.
Still for that read-out and setting: the figure for `NOC(c1ccccc1)c1ccsc1` (centres undefined) is 93.3%.
Same read-out and setting: the figure for `NOC(c1ccccc1)c1cccc(Cl)c1Cl` (centres undefined) is greater than 95%; for `NOC(c1ccccc1)c1cc(F)cc(F)c1` (centres undefined) it is 92.6%; for `NOC(c1ccccc1)c1cccc(Br)c1` (centres undefined) it is 92.6%.

The species entered for another data set is Homo sapiens. Kind of data set: Selectivity ratio of IC50 for inhibition of mouse IDO2 expressed in human T-REx cells to IC50 for inhibition of human TDO expressed in human T-REx cells. The data set is classed as cell-based.
Conditions: not given
In outline: as §1
For `NOC(c1ccccc1)c1ccccc1F` (centres undefined), the Ratio IC50 worked out at 10.
Same read-out and setting: the figure for `NOC(c1ccccc1)c1ccsc1` (centres undefined) is 10.
